# Tested on: Escherichia coli
# Assay: Antibacterial activity tested against Escherichia coli ATCC 8739
# Type: functional
# Outline: (§1)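 MICs (µg/mL) determined by conventional agar dilution against a panel of eight Gram-negative and five Gram-positive reference strains.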
row,SMILES,MIC [µg/mL]
1,CNc1cc2c(=O)c(C(=O)O)cn(C3CC3)c2c(C)c1N1CCC(C)CC1,1
2,Cc1c(N2CCCCC2)c(F)cc2c(=O)c(C(=O)O)cn(C3CC3)c12,0.125
3,COc1ccc(-n2cc(C(=O)O)c(=O)c3cc(N)c(N4CCN(C)CC4)c(C)c32)cc1,> 128
4,Cc1c(N2CC(C)OC(C)C2)c(N)cc2c(=O)c(C(=O)O)cn(C3CC3)c12 (stereo not given),0.06
5,Cc1c(N2CCC2)c(N)cc2c(=O)c(C(=O)O)cn(C3CC3)c12,16

# Tested on: Escherichia coli
# Assay: Antibacterial activity tested against Escherichia coli ISF 432
# Type: functional
# Outline: as §1
row,SMILES,MIC [µg/mL]
1,CNc1cc2c(=O)c(C(=O)O)cn(C3CC3)c2c(C)c1N1CCC(C)CC1,0.5
2,Cc1c(N2CCCCC2)c(F)cc2c(=O)c(C(=O)O)cn(C3CC3)c12,0.03
3,COc1ccc(-n2cc(C(=O)O)c(=O)c3cc(N)c(N4CCN(C)CC4)c(C)c32)cc1,16
4,Cc1c(N2CC(C)OC(C)C2)c(N)cc2c(=O)c(C(=O)O)cn(C3CC3)c12 (stereo not given),0.03
5,Cc1c(N2CCC2)c(N)cc2c(=O)c(C(=O)O)cn(C3CC3)c12,0.25

# Tested on: Enterobacter cloacae
# Assay: Antibacterial activity tested against Enterobacter cloacae OMNFI 174
# Type: functional
row,SMILES,MIC [µg/mL]
1,CNc1cc2c(=O)c(C(=O)O)cn(C3CC3)c2c(C)c1N1CCC(C)CC1,64
2,Cc1c(N2CCCCC2)c(F)cc2c(=O)c(C(=O)O)cn(C3CC3)c12,16
3,COc1ccc(-n2cc(C(=O)O)c(=O)c3cc(N)c(N4CCN(C)CC4)c(C)c32)cc1,> 128
4,Cc1c(N2CC(C)OC(C)C2)c(N)cc2c(=O)c(C(=O)O)cn(C3CC3)c12 (stereo not given),1
5,Cc1c(N2CCC2)c(N)cc2c(=O)c(C(=O)O)cn(C3CC3)c12,16

# Tested on: Bacteria
# Assay: Geometric mean of antibacterial activity (Gram +ve bacteria) of the compound
# Type: functional
# Outline: (§2)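 Geometric means calculated from agar-dilution MICs (µg/mL), taken separately across the five Gram-positive and the eight Gram-negative panel strains.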
row,SMILES,Geometric mean
1,CNc1cc2c(=O)c(C(=O)O)cn(C3CC3)c2c(C)c1N1CCC(C)CC1,3.031
2,Cc1c(N2CCCCC2)c(F)cc2c(=O)c(C(=O)O)cn(C3CC3)c12,0.046
3,COc1ccc(-n2cc(C(=O)O)c(=O)c3cc(N)c(N4CCN(C)CC4)c(C)c32)cc1,84.45
4,Cc1c(N2CC(C)OC(C)C2)c(N)cc2c(=O)c(C(=O)O)cn(C3CC3)c12 (stereo not given),0.122
5,Cc1c(N2CCC2)c(N)cc2c(=O)c(C(=O)O)cn(C3CC3)c12,18.379

# Tested on: not listed separately
# Assay: Geometric mean of antibacterial activity (Gram -ve bacteria) of the compound
# Type: functional
# Outline: as §2
row,SMILES,Geometric mean
1,CNc1cc2c(=O)c(C(=O)O)cn(C3CC3)c2c(C)c1N1CCC(C)CC1,11.313
2,Cc1c(N2CCCCC2)c(F)cc2c(=O)c(C(=O)O)cn(C3CC3)c12,0.591
3,COc1ccc(-n2cc(C(=O)O)c(=O)c3cc(N)c(N4CCN(C)CC4)c(C)c32)cc1,76.109
4,Cc1c(N2CC(C)OC(C)C2)c(N)cc2c(=O)c(C(=O)O)cn(C3CC3)c12 (stereo not given),0.451
5,Cc1c(N2CCC2)c(N)cc2c(=O)c(C(=O)O)cn(C3CC3)c12,11.313

# Tested on: Klebsiella pneumoniae
# Assay: Antibacterial activity tested against Klebsiella pneumoniae (Klebsiella pneumoniae) ATCC 10031
# Type: functional
# Outline: as §1
row,SMILES,MIC [µg/mL]
1,CNc1cc2c(=O)c(C(=O)O)cn(C3CC3)c2c(C)c1N1CCC(C)CC1,0.5
2,Cc1c(N2CCCCC2)c(F)cc2c(=O)c(C(=O)O)cn(C3CC3)c12,0.125
3,COc1ccc(-n2cc(C(=O)O)c(=O)c3cc(N)c(N4CCN(C)CC4)c(C)c32)cc1,16
4,Cc1c(N2CC(C)OC(C)C2)c(N)cc2c(=O)c(C(=O)O)cn(C3CC3)c12 (stereo not given),0.03
5,Cc1c(N2CCC2)c(N)cc2c(=O)c(C(=O)O)cn(C3CC3)c12,0.25

# Tested on: Proteus vulgaris
# Assay: Antibacterial activity tested against Proteus vulgaris CNUR 5
# Type: functional
# Outline: as §1
row,SMILES,MIC [µg/mL]
1,CNc1cc2c(=O)c(C(=O)O)cn(C3CC3)c2c(C)c1N1CCC(C)CC1,> 128
2,Cc1c(N2CCCCC2)c(F)cc2c(=O)c(C(=O)O)cn(C3CC3)c12,2
3,COc1ccc(-n2cc(C(=O)O)c(=O)c3cc(N)c(N4CCN(C)CC4)c(C)c32)cc1,128
4,Cc1c(N2CC(C)OC(C)C2)c(N)cc2c(=O)c(C(=O)O)cn(C3CC3)c12 (stereo not given),16
5,Cc1c(N2CCC2)c(N)cc2c(=O)c(C(=O)O)cn(C3CC3)c12,> 128

# Tested on: Providencia stuartii
# Assay: Antibacterial activity tested against Providencia stuartii CNUR 5
# Type: functional
# Outline: as §1
row,SMILES,MIC [µg/mL]
1,CNc1cc2c(=O)c(C(=O)O)cn(C3CC3)c2c(C)c1N1CCC(C)CC1,16
2,Cc1c(N2CCCCC2)c(F)cc2c(=O)c(C(=O)O)cn(C3CC3)c12,2
3,COc1ccc(-n2cc(C(=O)O)c(=O)c3cc(N)c(N4CCN(C)CC4)c(C)c32)cc1,128
4,Cc1c(N2CC(C)OC(C)C2)c(N)cc2c(=O)c(C(=O)O)cn(C3CC3)c12 (stereo not given),0.5
5,Cc1c(N2CCC2)c(N)cc2c(=O)c(C(=O)O)cn(C3CC3)c12,64

# Tested on: Pseudomonas aeruginosa
# Assay: Antibacterial activity tested against P. ae (Pseudomonas aeruginosa) ATCC 9027
# Type: functional
# Outline: as §1
row,SMILES,MIC [µg/mL]
1,CNc1cc2c(=O)c(C(=O)O)cn(C3CC3)c2c(C)c1N1CCC(C)CC1,> 128
2,Cc1c(N2CCCCC2)c(F)cc2c(=O)c(C(=O)O)cn(C3CC3)c12,1
3,COc1ccc(-n2cc(C(=O)O)c(=O)c3cc(N)c(N4CCN(C)CC4)c(C)c32)cc1,> 128
4,Cc1c(N2CC(C)OC(C)C2)c(N)cc2c(=O)c(C(=O)O)cn(C3CC3)c12 (stereo not given),4
5,Cc1c(N2CCC2)c(N)cc2c(=O)c(C(=O)O)cn(C3CC3)c12,> 128

# Tested on: Shigella
# Assay: Antibacterial activity tested against Shigella enteritidis
# Type: functional
# Outline: as §1
row,SMILES,MIC [µg/mL]
1,CNc1cc2c(=O)c(C(=O)O)cn(C3CC3)c2c(C)c1N1CCC(C)CC1,64
2,Cc1c(N2CCCCC2)c(F)cc2c(=O)c(C(=O)O)cn(C3CC3)c12,0.5
3,COc1ccc(-n2cc(C(=O)O)c(=O)c3cc(N)c(N4CCN(C)CC4)c(C)c32)cc1,> 128
4,Cc1c(N2CC(C)OC(C)C2)c(N)cc2c(=O)c(C(=O)O)cn(C3CC3)c12 (stereo not given),1
5,Cc1c(N2CCC2)c(N)cc2c(=O)c(C(=O)O)cn(C3CC3)c12,16

# Tested on: Staphylococcus aureus
# Assay: Antibacterial activity against Staphylococcus aureus ATCC 6538
# Type: functional
# Outline: as §1
row,SMILES,MIC [µg/mL]
1,CNc1cc2c(=O)c(C(=O)O)cn(C3CC3)c2c(C)c1N1CCC(C)CC1,1
2,Cc1c(N2CCCCC2)c(F)cc2c(=O)c(C(=O)O)cn(C3CC3)c12,0.03
3,COc1ccc(-n2cc(C(=O)O)c(=O)c3cc(N)c(N4CCN(C)CC4)c(C)c32)cc1,64
4,Cc1c(N2CC(C)OC(C)C2)c(N)cc2c(=O)c(C(=O)O)cn(C3CC3)c12 (stereo not given),0.06
5,Cc1c(N2CCC2)c(N)cc2c(=O)c(C(=O)O)cn(C3CC3)c12,8

# Tested on: Staphylococcus aureus
# Assay: Antibacterial activity against Staphylococcus aureus MPR 5
# Type: functional
# Outline: as §1
row,SMILES,MIC [µg/mL]
1,CNc1cc2c(=O)c(C(=O)O)cn(C3CC3)c2c(C)c1N1CCC(C)CC1,1
2,Cc1c(N2CCCCC2)c(F)cc2c(=O)c(C(=O)O)cn(C3CC3)c12,0.03
3,COc1ccc(-n2cc(C(=O)O)c(=O)c3cc(N)c(N4CCN(C)CC4)c(C)c32)cc1,64
4,Cc1c(N2CC(C)OC(C)C2)c(N)cc2c(=O)c(C(=O)O)cn(C3CC3)c12 (stereo not given),0.06
5,Cc1c(N2CCC2)c(N)cc2c(=O)c(C(=O)O)cn(C3CC3)c12,8

# Tested on: Enterococcus faecalis
# Assay: Antibacterial activity tested against Streptococcus faecalis LEP Br
# Type: functional
# Outline: as §1
row,SMILES,MIC [µg/mL]
1,CNc1cc2c(=O)c(C(=O)O)cn(C3CC3)c2c(C)c1N1CCC(C)CC1,32
2,Cc1c(N2CCCCC2)c(F)cc2c(=O)c(C(=O)O)cn(C3CC3)c12,0.25
3,COc1ccc(-n2cc(C(=O)O)c(=O)c3cc(N)c(N4CCN(C)CC4)c(C)c32)cc1,128
4,Cc1c(N2CC(C)OC(C)C2)c(N)cc2c(=O)c(C(=O)O)cn(C3CC3)c12 (stereo not given),1
5,Cc1c(N2CCC2)c(N)cc2c(=O)c(C(=O)O)cn(C3CC3)c12,> 128

# Tested on: Staphylococcus epidermidis
# Assay: Antibacterial activity tested against Staphylococcus epidermidis CPHL A2
# Type: functional
# Outline: as §1
row,SMILES,MIC [µg/mL]
1,CNc1cc2c(=O)c(C(=O)O)cn(C3CC3)c2c(C)c1N1CCC(C)CC1,2
2,Cc1c(N2CCCCC2)c(F)cc2c(=O)c(C(=O)O)cn(C3CC3)c12,0.03
3,COc1ccc(-n2cc(C(=O)O)c(=O)c3cc(N)c(N4CCN(C)CC4)c(C)c32)cc1,128
4,Cc1c(N2CC(C)OC(C)C2)c(N)cc2c(=O)c(C(=O)O)cn(C3CC3)c12 (stereo not given),0.06
5,Cc1c(N2CCC2)c(N)cc2c(=O)c(C(=O)O)cn(C3CC3)c12,16

# Tested on: Staphylococcus epidermidis
# Assay: Antibacterial activity tested against Staphylococcus epidermidis HCF Berset C
# Type: functional
# Outline: as §1
row,SMILES,MIC [µg/mL]
1,CNc1cc2c(=O)c(C(=O)O)cn(C3CC3)c2c(C)c1N1CCC(C)CC1,4
2,Cc1c(N2CCCCC2)c(F)cc2c(=O)c(C(=O)O)cn(C3CC3)c12,0.03
3,COc1ccc(-n2cc(C(=O)O)c(=O)c3cc(N)c(N4CCN(C)CC4)c(C)c32)cc1,64
4,Cc1c(N2CC(C)OC(C)C2)c(N)cc2c(=O)c(C(=O)O)cn(C3CC3)c12 (stereo not given),0.125
5,Cc1c(N2CCC2)c(N)cc2c(=O)c(C(=O)O)cn(C3CC3)c12,16

# Reference: ChEMBL document CHEMBL1129660, “Studies on 6-aminoquinolones: synthesis and antibacterial evaluation of 6-amino-8-methylquinolones” (J Med Chem, 1996)
